According to ChEMBL document CHEMBL4699429, “Novel 1,3,4-thiadiazole compounds as potential MAO-A inhibitors - design, synthesis, biological evaluation and molecular modelling” (RSC Med Chem, 2020):

Assays:
[1] = target: T1, Amine oxidase [flavin-containing] B (Homo sapiens, UniProt P27338); test: Inhibition of human recombinant MAO-B at 100 uM using tyramine as substrate preincubated with enzyme for 30 mins followed by incubation with substrate for 30 mins by Amplex Red reagent based fluorometric method relative to control; details: 0.5 h, read-out: INH
T1 sequence (P27338 whole entry): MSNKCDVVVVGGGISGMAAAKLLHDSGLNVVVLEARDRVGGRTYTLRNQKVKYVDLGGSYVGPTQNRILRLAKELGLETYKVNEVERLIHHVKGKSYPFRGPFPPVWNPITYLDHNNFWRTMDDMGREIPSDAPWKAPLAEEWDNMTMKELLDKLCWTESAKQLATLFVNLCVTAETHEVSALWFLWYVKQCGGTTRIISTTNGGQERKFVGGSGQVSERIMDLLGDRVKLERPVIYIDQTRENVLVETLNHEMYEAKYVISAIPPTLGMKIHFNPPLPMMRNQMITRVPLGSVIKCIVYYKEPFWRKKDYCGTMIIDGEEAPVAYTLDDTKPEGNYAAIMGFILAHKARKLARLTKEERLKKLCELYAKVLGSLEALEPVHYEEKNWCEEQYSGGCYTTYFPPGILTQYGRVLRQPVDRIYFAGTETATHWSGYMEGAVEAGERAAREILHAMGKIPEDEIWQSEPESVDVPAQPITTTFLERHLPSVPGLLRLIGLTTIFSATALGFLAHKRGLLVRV

[2] = target: T2, Amine oxidase [flavin-containing] A (Homo sapiens, UniProt P21397); test: Inhibition of human recombinant MAO-A at 1 nM using tyramine as substrate preincubated with enzyme for 30 mins followed by incubation with substrate for 30 mins by Amplex Red reagent based fluorometric method relative to control; details: 0.5 h, time 60 min
T2 sequence (P21397 whole entry): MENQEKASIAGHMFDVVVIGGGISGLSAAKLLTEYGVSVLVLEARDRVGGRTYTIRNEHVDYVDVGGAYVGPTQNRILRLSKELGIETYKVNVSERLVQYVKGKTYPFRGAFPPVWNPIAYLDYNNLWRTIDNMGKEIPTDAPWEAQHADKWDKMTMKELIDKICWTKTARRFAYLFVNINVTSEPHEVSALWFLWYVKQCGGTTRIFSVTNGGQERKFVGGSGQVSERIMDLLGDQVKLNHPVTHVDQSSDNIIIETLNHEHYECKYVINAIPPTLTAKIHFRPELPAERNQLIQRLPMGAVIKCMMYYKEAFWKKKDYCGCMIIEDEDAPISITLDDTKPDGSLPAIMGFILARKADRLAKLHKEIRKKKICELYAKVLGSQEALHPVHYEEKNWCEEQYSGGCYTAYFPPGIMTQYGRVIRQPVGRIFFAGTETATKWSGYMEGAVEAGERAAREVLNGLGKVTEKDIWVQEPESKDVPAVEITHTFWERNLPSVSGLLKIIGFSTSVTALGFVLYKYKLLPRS
Procedure, shortened: (§1)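 Recombinant hMAO-A at 0.5 U/mL in phosphate buffer. Inhibitors are dissolved in 2% DMSO and preincubated with enzyme at 37 °C for 30 min. The working solution is then added: horseradish peroxidase, Amplex (Ampliflu) red and tyramine. Fluorescence (Ex/Em 535/587 nm) is read at 5-min intervals over 30 min at 37 °C. Controls use 2% DMSO. Background without enzyme is subtracted. Peroxidase interference is checked with H2O2.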

[3] = target: T2, Amine oxidase [flavin-containing] A; test: Inhibition of human recombinant MAO-A at 100 uM using tyramine as substrate preincubated with enzyme for 30 mins followed by incubation with substrate for 30 mins by Amplex Red reagent based fluorometric method relative to control; details: 0.5 h, time 60 min; procedure, shortened: as §1
[4] = target: T2, Amine oxidase [flavin-containing] A; test: Inhibition of human recombinant MAO-A at 1 uM using tyramine as substrate preincubated with enzyme for 30 mins followed by incubation with substrate for 30 mins by Amplex Red reagent based fluorometric method relative to control; details: 0.5 h, time 60 min; procedure, shortened: as §1
[5] = target: T1, Amine oxidase [flavin-containing] B; test: Inhibition of human recombinant MAO-B at 1 mM using tyramine as substrate preincubated with enzyme for 30 mins followed by incubation with substrate for 30 mins by Amplex Red reagent based fluorometric method relative to control; details: 0.5 h, read-out: INH
[6] = target: T2, Amine oxidase [flavin-containing] A; test: Inhibition of human recombinant MAO-A at 1 mM using tyramine as substrate preincubated with enzyme for 30 mins followed by incubation with substrate for 30 mins by Amplex Red reagent based fluorometric method relative to control; details: 0.5 h, time 60 min; procedure, shortened: as §1
[7] = target: T2, Amine oxidase [flavin-containing] A; test: Inhibition of human recombinant MAO-A at 0.01 nM using tyramine as substrate preincubated with enzyme for 30 mins followed by incubation with substrate for 30 mins by Amplex Red reagent based fluorometric method relative to control; details: 0.5 h, time 60 min; procedure, shortened: as §1
[8] = target: T2, Amine oxidase [flavin-containing] A; test: Inhibition of human recombinant MAO-A at 0.01 uM using tyramine as substrate preincubated with enzyme for 30 mins followed by incubation with substrate for 30 mins by Amplex Red reagent based fluorometric method relative to control; details: 0.5 h, time 60 min; procedure, shortened: as §1
[9] = target: T2, Amine oxidase [flavin-containing] A; test: Inhibition of human recombinant MAO-A at 10 uM using tyramine as substrate preincubated with enzyme for 30 mins followed by incubation with substrate for 30 mins by Amplex Red reagent based fluorometric method relative to control; details: 0.5 h, time 60 min; procedure, shortened: as §1
[10] = target: T2, Amine oxidase [flavin-containing] A; test: Inhibition of human recombinant MAO-A at 0.1 uM using tyramine as substrate preincubated with enzyme for 30 mins followed by incubation with substrate for 30 mins by Amplex Red reagent based fluorometric method relative to control; details: 0.5 h, time 60 min; procedure, shortened: as §1
[11] = target: T2, Amine oxidase [flavin-containing] A; test: Inhibition of human recombinant MAO-A at 0.1 nM using tyramine as substrate preincubated with enzyme for 30 mins followed by incubation with substrate for 30 mins by Amplex Red reagent based fluorometric method relative to control; details: 0.5 h, time 60 min; procedure, shortened: as §1
[12] = target: T2, Amine oxidase [flavin-containing] A; test: Inhibition of human recombinant MAO-A using tyramine as substrate preincubated with enzyme for 30 mins followed by incubation with substrate for 30 mins by Amplex Red reagent based fluorometric method
Procedure, shortened: as §1, with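 “tyramine.” for “tyramine. Fluorescence (Ex/Em 535/587 nm) is read at 5-min intervals over 30 min at 37 °C.”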

[13] = target: T2, Amine oxidase [flavin-containing] A; test: Inhibition of human recombinant MAO-A assessed as enzyme residual activity using tyramine as substrate at 4XIC50 incubated with enzyme for 15 mins followed by substrate addition by Amplex Red reagent based fluorometric method relative to control; details: 0.25 h
Procedure, shortened: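 Recombinant hMAO-A (1 U mL⁻¹) preincubated with inhibitor for 15 min at 37 °C in 0.05 M potassium phosphate, pH 7.4, with 5% sucrose and 1% DMSO. The mixture was dialysed 24 h at 4 °C (12 000 Da cut-off) against 100 mM potassium phosphate, pH 7.4, 5% sucrose, with two buffer changes. Residual activity was then measured in triplicate and reported as mean ± SEM.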

[14] = target: T2, Amine oxidase [flavin-containing] A; test: Competitive inhibition of human recombinant MAO-A using tyramine as substrate preincubated with enzyme for 30 mins followed by substrate addition and measured for 30 mins by Lineweaver-burk plot analysis

SMILES | inhibition at 100 µM [1] [%] | inhibition at 0.001 µM [2] [%] | inhibition at 100 µM [3] [%] | inhibition at 1 µM [4] [%] | inhibition at 1000 µM [5] [%] | inhibition at 1000 µM [6] [%] | inhibition at 10 pM [7] [%] | inhibition at 0.01 µM [8] [%] | inhibition at 10 µM [9] [%] | inhibition at 0.1 µM [10] [%] | inhibition at 0.0001 µM [11] [%] | IC50 [12] [nM] | Activity [13] [%] | Ki [14] [nM]
CC(C)Nc1nnc(SCC(=O)N(Cc2cccc([N+](=O)[O-])c2)c2ccc(F)cc2)s1 | 28.5 | 13.6 | 89.1 | 46 | 36 | 92.5 | 6.87 | 23.9 | 86.1 | 43 | 10.8 | 1070 |  | 
O=C(CSc1nnc(Nc2ccccc2)s1)N(Cc1cccc([N+](=O)[O-])c1)c1ccc(F)cc1 | 20.7 |  | 41.4 |  | 43.1 | 89.5 |  |  |  |  |  |  |  | 
CCNc1nnc(SCC(=O)N(Cc2cccc([N+](=O)[O-])c2)c2ccc(F)cc2)s1 | 22.4 | 21 | 89.5 | 61.9 | 41.3 | 93.6 | 10.3 | 30.3 | 74.1 | 42.1 | 14.2 | 336 |  | 
CCCNc1nnc(SCC(=O)N(Cc2cccc([N+](=O)[O-])c2)c2ccc(F)cc2)s1 | 26.8 | 20.5 | 91.1 | 62.3 | 42.7 | 95 | 8.5 | 25.1 | 78.3 | 45.1 | 12 | 241 |  | 
CCCCNc1nnc(SCC(=O)N(Cc2cccc([N+](=O)[O-])c2)c2ccc(F)cc2)s1 | 34.3 | 19.7 | 82.3 | 47.3 | 40.6 | 90.5 | 6.94 | 30 | 76 | 33.6 | 11.1 | 1170 |  | 
C=CCNc1nnc(SCC(=O)N(Cc2cccc([N+](=O)[O-])c2)c2ccc(F)cc2)s1 | 29.2 | 20.5 | 86.4 | 56.5 | 38.1 | 92 | 10.2 | 32.7 | 75.2 | 43.2 | 13.5 | 502 |  | 
Cc1ccc(Nc2nnc(SCC(=O)N(Cc3cccc([N+](=O)[O-])c3)c3ccc(F)cc3)s2)cc1 | 26.5 |  | 42.7 |  | 37.9 | 87.6 |  |  |  |  |  |  |  | 
CC(C)CNc1nnc(SCC(=O)N(Cc2cccc([N+](=O)[O-])c2)c2ccc(F)cc2)s1 | 24.2 | 17.3 | 84.3 | 43.2 | 36 | 93.5 | 6.36 | 25.5 | 72.6 | 31.8 | 12.6 | 1790 |  | 
COCCNc1nnc(SCC(=O)N(Cc2cccc([N+](=O)[O-])c2)c2ccc(F)cc2)s1 | 25.7 | 26.9 | 91.5 | 72.7 | 38.6 | 94.1 | 13.5 | 34.7 | 80.6 | 61.1 | 20.1 | 60 | 25.956 | 33
C#CCN(C)CCCOc1ccc(Cl)cc1Cl [CLORGILINE] |  | 21.7 | 92.1 | 79.1 |  | 96.4 | 11.3 | 35.3 | 88.5 | 63.9 | 17 |  | 88.315 | 
O=C(NCCN1CCOCC1)c1ccc(Cl)cc1 [MOCLOBEMIDE] |  | 15.4 | 83.1 | 35.8 |  | 95.3 | 7.25 | 19.6 | 62.4 | 24.5 | 12.8 |  | 31.253 | 
